The text below walks through data of ChEMBL document CHEMBL1671784 (J Med Chem, 2011).

Experiment [1] concerns Rattus norvegicus. Description: Antinociceptive activity in sc dosed Sprague-Dawley rat assessed as thermal-stimulus induced tail flick latency after 2 hrs. In kind it is functional. Background: In hot-plate and tail-flick tests a longer latency is read as antinociception.
In experiment [2] the test system is Rattus norvegicus. Kind of experiment: Antinociceptive activity in sc dosed Sprague-Dawley rat assessed as thermal-stimulus induced tail flick latency after 0.5 hrs. The format is functional.
Experiment [3] deals with Rattus norvegicus. Description: Antinociceptive activity in sc dosed Sprague-Dawley rat assessed as thermal-stimulus induced tail flick latency after 3 hrs. The format is functional.
Experiment [4] deals with Rattus norvegicus. Kind of experiment: Antinociceptive activity in sc dosed Sprague-Dawley rat assessed as thermal-stimulus induced tail flick latency after 1 hrs. In kind it is functional.
In experiment [5] the test system is Rattus norvegicus. Description: Antinociceptive activity in sc dosed Sprague-Dawley rat assessed as thermal-stimulus induced tail flick latency relative to morphine. In kind it is functional.
Another experiment concerns the target Mu-type opioid receptor (Rattus norvegicus, UniProt P33535). Description: Displacement of [3H]DAMGO from mu opioid receptor in Sprague-Dawley rat brain membrane by liquid scintillation counting. In kind it is cell membranes. (In a radioligand displacement assay an active substance lowers the binding of a labelled ligand.)
Experiment [6] is described as follows: Displacement of [3H]U69593 from kappa opioid receptor in guinea pig brain membrane by liquid scintillation counting. The format is cell membranes, Cavia porcellus.
The target of experiment [7] is Kappa-type opioid receptor (Cavia porcellus, UniProt P41144). Description: Displacement of [3H][Ile5,6]deltorphin 2 from delta opioid receptor in Sprague-Dawley rat brain membrane by liquid scintillation counting. The format is cell membranes.
Chain of Kappa-type opioid receptor (P41144 whole entry): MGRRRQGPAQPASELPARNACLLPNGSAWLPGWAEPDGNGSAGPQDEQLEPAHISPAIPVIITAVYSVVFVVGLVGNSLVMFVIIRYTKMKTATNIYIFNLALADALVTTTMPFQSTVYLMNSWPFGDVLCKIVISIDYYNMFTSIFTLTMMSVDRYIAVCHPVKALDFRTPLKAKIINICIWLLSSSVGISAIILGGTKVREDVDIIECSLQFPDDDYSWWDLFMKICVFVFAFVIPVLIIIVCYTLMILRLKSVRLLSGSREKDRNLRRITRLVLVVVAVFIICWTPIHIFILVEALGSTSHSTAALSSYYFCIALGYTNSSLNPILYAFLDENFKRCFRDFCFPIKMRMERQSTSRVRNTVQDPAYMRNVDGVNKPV
The subject of experiment [8] is Rattus norvegicus. Kind of experiment: Antinociceptive activity in Sprague-Dawley rat inflammatory model assessed as paw withdrawal latency at 170 nmol/kg, sc administered post carrageenan challenge. In kind it is functional, organism-based. An outline of the steps:
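Male Sprague-Dawley rats (250 g), unanesthetized; unilateral inflammation from 100 μL 1% carrageenan into the right hindpaw plantar surface. At 3 h post-carrageenan, compound given sc in 0.9% saline (100 μL); saline controls; 4–7 rats per group. Randall–Selitto paw pressure (blunt wedge piston, 48 g/s, 20 s cutoff) applied to the dorsal paw. Response is % change in withdrawal latency from the 3 h pre-drug value.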

The species named for experiment [9] is Rattus norvegicus. Particulars: Sprague-Dawley, at 426 nmol/kg.
The species named for experiment [10] is Rattus norvegicus. The settings on record: Sprague-Dawley, at 426 nmol/kg. This is another data set of the same source.
The test system of experiment [11] is Rattus norvegicus. Description: Antinociceptive activity in Sprague-Dawley rat inflammatory model assessed as paw withdrawal latency at 183 nmol/kg, sc administered post carrageenan challenge. The format is functional, organism-based.

Molecules are shown by their SMILES. Active and inactive are the calls of the source.

Chain of Mu-type opioid receptor (P33535 whole entry): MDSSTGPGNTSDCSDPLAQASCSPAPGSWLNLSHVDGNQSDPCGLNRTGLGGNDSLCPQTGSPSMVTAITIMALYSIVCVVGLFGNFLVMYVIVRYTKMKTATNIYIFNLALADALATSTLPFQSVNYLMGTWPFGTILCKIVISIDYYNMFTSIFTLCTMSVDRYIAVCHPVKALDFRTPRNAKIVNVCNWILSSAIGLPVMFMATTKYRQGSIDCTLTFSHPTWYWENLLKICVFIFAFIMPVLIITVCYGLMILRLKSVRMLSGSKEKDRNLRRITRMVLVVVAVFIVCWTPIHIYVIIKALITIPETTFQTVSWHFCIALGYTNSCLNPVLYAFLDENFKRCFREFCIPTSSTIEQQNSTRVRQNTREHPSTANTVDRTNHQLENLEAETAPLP

Broadly, the ED50 is the dose that gives a 50% effect, or the effect in half of the subjects. For `CO[C@@]12CC[C@H](NCC(=O)O)[C@@H]3Oc4c(O)ccc5c4[C@@]31CCN(C)[C@@H]2C5`, the ED50 with Rattus norvegicus [1] turned out to be 0.143 µmol/kg; in the experiment on Rattus norvegicus [2], 0.137 µmol/kg; in the experiment with Rattus norvegicus [3], 0.437 µmol/kg; in the experiment with Rattus norvegicus [4] it was 0.0585 µmol/kg.
As for `CN1CC[C@]23c4c5ccc(O)c4O[C@H]2[C@@H](O)C=C[C@H]3[C@H]1C5` [MORPHINE], the ED50 in the experiment with Rattus norvegicus [1] stood at 13.3 µmol/kg; in the experiment with Rattus norvegicus [2] it was 6.05 µmol/kg; in the experiment on Rattus norvegicus [4], 7.63 µmol/kg.
As usually defined, the Ki is the dissociation constant of the complex between target and ligand, obtained from inhibition or displacement. Read a high Ki as weaker binding. Regarding `CN1CC[C@]23c4c5ccc(O)c4O[C@H]2[C@H](NCC(=O)OC(C)(C)C)CC[C@@]3(OCCCc2ccccc2)[C@H]1C5`, in the experiment on Rattus norvegicus [5], the “fold change (FC)” value stood at 66. Moreover, the Ki at Mu-type opioid receptor turned out to be 1.03 nM; in experiment [6] it was 0.92 nM; in [7] it was 2.02 nM. In addition, the ED50 in the experiment with Rattus norvegicus [1] stood at 0.124 µmol/kg; in the experiment with Rattus norvegicus [2], 0.164 µmol/kg; in the experiment on Rattus norvegicus [3], 0.189 µmol/kg; with Rattus norvegicus [4], 0.0923 µmol/kg.
On to `CC(C)(C)OC(=O)CN[C@@H]1CC[C@@]2(OCCCc3ccccc3)[C@H]3Cc4ccc(O)c5c4[C@@]2(CCN3CC2CC2)[C@H]1O5`, for which the values for the Ki (on Mu-type opioid receptor; in experiment [6]; in [7]) were 1.01 nM, 0.4 nM and 1.77 nM, respectively. Also, the ED50 in the experiment on Rattus norvegicus [1] worked out at 0.0344 µmol/kg; in the experiment on Rattus norvegicus [2], 0.0338 µmol/kg; in the experiment on Rattus norvegicus [3], 0.056 µmol/kg; with Rattus norvegicus [4] it was 0.0268 µmol/kg.
For the molecule `CN1CC[C@]23c4c5ccc(O)c4O[C@H]2[C@@H](NCC(=O)O)CC[C@@]3(OCCCc2ccccc2)[C@H]1C5`, in the experiment with Rattus norvegicus [8], the result was Active.
As to `C=CC[N+]1(C)CC[C@]23c4c5ccc(O)c4O[C@H]2C(=O)CC[C@@]3(O)[C@H]1C5` (stereo partly drawn), the inhibition result in the experiment filed under Rattus norvegicus [9] and in the experiment listed under Rattus norvegicus [10] was “Active” each time.
As to `CC(C)(C)OC(=O)CN[C@H]1CC[C@@]2(OCCCc3ccccc3)[C@H]3Cc4ccc(O)c5c4[C@@]2(CCN3CC2CC2)[C@H]1O5`, in the experiment with Rattus norvegicus [5], the “fold change (FC)” value turned out to be 17. The Ki at Mu-type opioid receptor came out at 1.38 nM; in experiment [6], 1.11 nM; in experiment [7] it was 1.49 nM. Also, the ED50 in the experiment with Rattus norvegicus [1] stood at 0.363 µmol/kg; in the experiment on Rattus norvegicus [2], 0.365 µmol/kg; in the experiment with Rattus norvegicus [3], 0.427 µmol/kg; in the experiment on Rattus norvegicus [4] it was 0.348 µmol/kg.
Take `CN1CC[C@]23c4c5ccc(O)c4O[C@@]2(C)C(=O)CC[C@@]3(OCCCc2ccccc2)[C@H]1C5`: the figures for the Ki in [6] and in [7] were 0.14 nM and 0.54 nM, respectively.
As for `CN1CC[C@]23c4c5ccc(O)c4O[C@H]2[C@@H](NCC(=O)OC(C)(C)C)CC[C@@]3(OCCCc2ccccc2)[C@H]1C5`, the “fold change (FC)” value with Rattus norvegicus [5] is reported as 104. In addition, the figures for the Ki (at Mu-type opioid receptor; in [6]; in [7]) were 1.4 nM, 1.01 nM and 1.26 nM, respectively. In addition, the ED50 in the experiment with Rattus norvegicus [1] was 0.084 µmol/kg; in the experiment with Rattus norvegicus [2] it was 0.0635 µmol/kg; in the experiment with Rattus norvegicus [3], 0.148 µmol/kg; in the experiment with Rattus norvegicus [4] it was 0.0583 µmol/kg.
As for `CO[C@@]12CC[C@@H](NCC(=O)O)[C@@H]3Oc4c(O)ccc5c4[C@@]31CCN(C)[C@@H]2C5`, the ED50 was found to be 0.0433 µmol/kg in the experiment with Rattus norvegicus [1], 0.0508 µmol/kg in the experiment with Rattus norvegicus [2] and 0.029 µmol/kg with Rattus norvegicus [4]. In addition, the outcome with Rattus norvegicus [11] was Active.
`Cl.Cl.O=C(O)CN[C@@H]1CC[C@@]2(OCCCc3ccccc3)[C@H]3Cc4ccc(O)c5c4[C@@]2(CCN3CC2CC2)[C@H]1O5`: the “fold change (FC)” value in the experiment on Rattus norvegicus [5] is given as 41. For the same molecule, the Ki stood at 0.2 nM on Mu-type opioid receptor, 0.35 nM in experiment [6] and 0.65 nM in [7]. The values for the ED50 in the experiment with Rattus norvegicus [1], with Rattus norvegicus [2] and in the experiment with Rattus norvegicus [4] were 0.147 µmol/kg, 1.56 µmol/kg and 0.183 µmol/kg, respectively.
Take `CN1CC[C@]23c4c5ccc(O)c4O[C@H]2[C@H](NCC(=O)O)CC[C@@]3(OCCCc2ccccc2)[C@H]1C5`: in the experiment with Rattus norvegicus [8], the outcome was Active.
As to `Cl.Cl.O=C(O)CN[C@H]1CC[C@@]2(OCCCc3ccccc3)[C@H]3Cc4ccc(O)c5c4[C@@]2(CCN3CC2CC2)[C@H]1O5`, the “fold change (FC)” value in the experiment on Rattus norvegicus [5] was found to be 17. In addition, the Ki came out at 0.27 nM at Mu-type opioid receptor, 0.33 nM in [6] and 0.64 nM in experiment [7]. The ED50 is 0.433 µmol/kg in the experiment on Rattus norvegicus [1], 1.39 µmol/kg in the experiment with Rattus norvegicus [2], 0.543 µmol/kg with Rattus norvegicus [3] and 0.349 µmol/kg in the experiment on Rattus norvegicus [4].
